Assay results reported in ChEMBL document CHEMBL3808357, “Discovery of N-(3-((1-Isonicotinoylpiperidin-4-yl)oxy)-4-methylphenyl)-3-(trifluoromethyl)benzamide (CHMFL-KIT-110) as a Selective, Potent, and Orally Available Type II c-KIT Kinase Inhibitor for Gastrointestinal Stromal Tumors (GISTs)” (J Med Chem, 2016).

Tests used:
[1] = Antiproliferative activity against mouse BAF3 cells; type: cell-based
[2] = target: Mast/stem cell growth factor receptor Kit (Homo sapiens) (UniProt P10721); test: Inhibition of Tel-fused cKIT (unknown origin) transfected in mouse BAF3 cells assessed as decrease in cell proliferation after 72 hrs by celltiter-glo/CCK8 assay; type: cell-based
Chain of Mast/stem cell growth factor receptor Kit (Homo sapiens) (P10721 whole entry, the tested form may be a part): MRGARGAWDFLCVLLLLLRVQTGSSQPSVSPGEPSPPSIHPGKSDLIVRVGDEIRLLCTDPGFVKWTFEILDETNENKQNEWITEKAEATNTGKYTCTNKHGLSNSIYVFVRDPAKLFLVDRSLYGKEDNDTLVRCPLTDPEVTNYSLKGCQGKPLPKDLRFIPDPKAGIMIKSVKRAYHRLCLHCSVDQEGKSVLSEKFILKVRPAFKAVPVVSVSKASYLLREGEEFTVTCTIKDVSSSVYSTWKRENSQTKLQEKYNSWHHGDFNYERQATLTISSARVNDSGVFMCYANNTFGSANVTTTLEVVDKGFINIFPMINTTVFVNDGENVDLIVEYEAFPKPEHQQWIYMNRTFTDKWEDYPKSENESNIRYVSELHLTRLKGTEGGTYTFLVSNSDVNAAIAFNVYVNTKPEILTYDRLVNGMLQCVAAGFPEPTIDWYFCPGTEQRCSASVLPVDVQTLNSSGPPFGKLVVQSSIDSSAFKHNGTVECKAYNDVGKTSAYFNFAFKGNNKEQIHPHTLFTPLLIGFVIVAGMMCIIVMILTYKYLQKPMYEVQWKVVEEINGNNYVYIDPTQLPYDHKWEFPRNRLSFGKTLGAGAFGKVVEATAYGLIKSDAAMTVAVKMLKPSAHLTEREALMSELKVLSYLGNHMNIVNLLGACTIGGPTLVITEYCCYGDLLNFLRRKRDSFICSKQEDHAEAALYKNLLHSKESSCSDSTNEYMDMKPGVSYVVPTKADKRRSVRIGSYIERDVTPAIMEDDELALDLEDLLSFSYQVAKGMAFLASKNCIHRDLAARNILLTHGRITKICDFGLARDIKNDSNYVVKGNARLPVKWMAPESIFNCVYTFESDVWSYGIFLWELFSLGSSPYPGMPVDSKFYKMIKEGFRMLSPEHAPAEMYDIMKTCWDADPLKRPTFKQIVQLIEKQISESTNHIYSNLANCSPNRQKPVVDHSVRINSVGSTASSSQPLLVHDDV
How it was run: (§1)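 Cells were seeded at 1 to 3 × 10⁴ cells/mL with serial compound concentrations and incubated 72 h at 37 °C, 5% CO₂. Viability was read by CellTiter-Glo luminescence or CCK-8 absorbance (450/655 nm). GI50 values are from triplicate testing. GIST-T1 and CHO were grown in DMEM/10% FBS; GIST-882, GIST-48B and MV4-11 in IMDM/10% FBS; other lines in RPMI 1640/10% FBS.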

K562 = test: Antiproliferative activity against BCR-ABL dependent human K562 cells assessed as reduction in cell viability after 72 hrs by celltiter-glo/CCK8 assay; type: functional; conditions: K562, 72 h; how it was run: as §1
[3] = tested on: Mast/stem cell growth factor receptor Kit (Homo sapiens), P10721 [V559D]; test: Inhibition of Tel-fused cKIT V559D mutant (unknown origin) transfected in mouse BAF3 cells assessed as decrease in cell proliferation after 72 hrs by celltiter-glo/CCK8 assay; type: cell-based
Chain of Mast/stem cell growth factor receptor Kit (Homo sapiens), P10721 [V559D] (P10721 whole entry V559D, the tested form may be a part): as the sequence (P10721 whole entry, the tested form may be a part) above, with V559D counted along it
How it was run: (§2)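 Stable BaF3 lines made by retroviral transduction with mutagenized TEL-KIT MSCV vectors, puromycin selection 48 h, then gradual IL-3 withdrawal until IL-3-independent; grown in RPMI 1640 with 10% FBS. Cells at 1 to 3 × 10⁴ cells/mL exposed to a concentration series for 72 h; viability read by CellTiter-Glo luminescence or CCK-8 absorbance (450/655 nm); GI50 from triplicate testing.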

[4] = tested on: Mast/stem cell growth factor receptor Kit (Homo sapiens), P10721 [T670I]; test: Inhibition of Tel-fused cKIT T670I mutant (unknown origin) transfected in mouse BAF3 cells assessed as decrease in cell proliferation after 72 hrs by celltiter-glo/CCK8 assay; type: cell-based; how it was run: as §2
Chain of Mast/stem cell growth factor receptor Kit (Homo sapiens), P10721 [T670I] (P10721 whole entry T670I, the tested form may be a part): as the sequence (P10721 whole entry, the tested form may be a part) above, with T670I counted along it

[5] = tested on: Mast/stem cell growth factor receptor Kit (Homo sapiens), P10721 [V654A]; test: Inhibition of Tel-fused cKIT V654A mutant (unknown origin) transfected in mouse BAF3 cells assessed as decrease in cell proliferation after 72 hrs by celltiter-glo/CCK8 assay; type: cell-based; how it was run: as §2
Chain of Mast/stem cell growth factor receptor Kit (Homo sapiens), P10721 [V654A] (P10721 whole entry V654A, the tested form may be a part): as the sequence (P10721 whole entry, the tested form may be a part) above, with V654A counted along it

[6] = tested on: Mast/stem cell growth factor receptor Kit (Homo sapiens), P10721 [V559D,T670I]; test: Inhibition of Tel-fused cKIT T670I/V559D double mutant (unknown origin) transfected in mouse BAF3 cells assessed as decrease in cell proliferation after 72 hrs by celltiter-glo/CCK8 assay; type: cell-based; how it was run: as §2
Chain of Mast/stem cell growth factor receptor Kit (Homo sapiens), P10721 [V559D,T670I] (P10721 whole entry V559D/T670I, the tested form may be a part): as the sequence (P10721 whole entry, the tested form may be a part) above, with V559D, T670I counted along it

[7] = tested on: Mast/stem cell growth factor receptor Kit (Homo sapiens), P10721 [D816V]; test: Inhibition of Tel-fused cKIT D816V mutant (unknown origin) transfected in mouse BAF3 cells assessed as decrease in cell proliferation after 72 hrs by celltiter-glo/CCK8 assay; type: cell-based; how it was run: as §2
Chain of Mast/stem cell growth factor receptor Kit (Homo sapiens), P10721 [D816V] (P10721 whole entry D816V, the tested form may be a part): as the sequence (P10721 whole entry, the tested form may be a part) above, with D816V counted along it

[8] = Antiproliferative activity against cKIT dependent human GISTT1 cells assessed as reduction in cell viability after 72 hrs by celltiter-glo/CCK8 assay; type: functional; conditions: GISTT1, 72 h; how it was run: as §1
MV4-11 = test: Antiproliferative activity against FLT3-ITD dependent human MV4-11 cells assessed as reduction in cell viability after 72 hrs by celltiter-glo/CCK8 assay; type: functional; conditions: MV4-11, 72 h; how it was run: as §1
[9] = Antiproliferative activity against cKIT dependent human GIST882 cells assessed as reduction in cell viability after 72 hrs by celltiter-glo/CCK8 assay; type: functional; conditions: GIST882, 72 h; how it was run: as §1
[10] = Antiproliferative activity against human GIST48B cells assessed as reduction in cell viability after 72 hrs by celltiter-glo/CCK8 assay; type: functional; how it was run: as §1
[11] = Antiproliferative activity against human BCR-ABL dependent MEG01 cells assessed as reduction in cell viability after 72 hrs by celltiter-glo/CCK8 assay; type: functional; conditions: MEG-01, 72 h
[12] = Antiproliferative activity against BCR-ABL dependent human KU812 cells assessed as reduction in cell viability after 72 hrs by celltiter-glo/CCK8 assay; type: functional; conditions: KU812, 72 h; how it was run: as §1
[13] = Antiproliferative activity against human U937 cells assessed as reduction in cell viability after 72 hrs by celltiter-glo/CCK8 assay; type: functional; conditions: U-937, 72 h; how it was run: as §1
[14] = Antiproliferative activity against FLT3-ITD dependent human MOLM14 cells assessed as reduction in cell viability after 72 hrs by celltiter-glo/CCK8 assay; type: functional; conditions: MOLM-14, 72 h; how it was run: as §1
[15] = Antiproliferative activity against human HL60 cells assessed as reduction in cell viability after 72 hrs by celltiter-glo/CCK8 assay; type: functional; conditions: HL-60, 72 h; how it was run: as §1
[16] = Antiproliferative activity against human Rec1 cells assessed as reduction in cell viability after 72 hrs by celltiter-glo/CCK8 assay; type: functional; conditions: Rec1, 72 h; how it was run: as §1
[17] = Antiproliferative activity against CHL cells assessed as reduction in cell viability after 72 hrs by celltiter-glo/CCK8 assay; type: cell-based, Cricetulus griseus; conditions: chinese hamster; how it was run: as §1
[18] = Antiproliferative activity against CHO cells assessed as reduction in cell viability after 72 hrs by celltiter-glo/CCK8 assay; type: cell-based, Cricetulus griseus; conditions: chinese hamster; how it was run: as §1

GI50 [2] [µM] | GI50 (K562) [µM] | SMILES | GI50 [1] [µM] | other results
0.065 | 1.96 | Cc1ccc(NC(=O)c2ccc(C)c(C(F)(F)F)c2)cc1OC1CCN(C(=O)c2ccno2)CC1 | 8.94 | 
> 10 | > 10 | COc1ccc(NC(=O)c2cccc(C(F)(F)F)c2)cc1OC1CCN(C(=O)c2cccnc2)CC1 | > 10 | 
0.031 | 2.32 | Cc1ccc(NC(=O)c2ccc(C)c(C(F)(F)F)c2)cc1OC1CCN(C(=O)c2ccncc2)CC1 | 6.39 | 
0.083 | 5.85 | Cc1ccc(NC(=O)c2ccc(C)c(C(F)(F)F)c2)cc1OC1CCN(C(=O)c2cccnc2)CC1 | 5.47 | 
1.55 | > 10 | CCC(=O)N1CCC(Oc2cc(NC(=O)c3cccc(C(F)(F)F)c3)ccc2C)CC1 | > 10 | 
> 10 | > 10 | Cc1ccc(NC(=O)c2cccc(C(F)(F)F)n2)cc1OC1CCN(C(=O)c2cccnc2)CC1 | > 10 | 
0.62 | 8.36 | C=CC(=O)N1CCC(Oc2cc(NC(=O)c3cccc(C(F)(F)F)c3)ccc2C)CC1 | > 10 | 

More lines, now with the values behind:

SMILES | GI50 [2] [µM] | GI50 (K562) [µM] | GI50 [1] [µM] | other results
Cc1ccc(NC(=O)c2cccc(C(F)(F)F)n2)cc1OC1CCN(C(=O)c2ccno2)CC1 | > 10 | > 10 | > 10 | 
Cc1ccc(NC(=O)c2cc(C(C)(C)C)on2)cc1OC1CCN(C(=O)c2cccnc2)CC1 | 0.34 | 9.92 | > 10 | 
CCN(CC)CCNC(=O)c1c(C)[nH]c(/C=C2\C(=O)Nc3ccc(F)cc32)c1C [SUNITINIB] | 0.078 | 1 | 2.78 | GI50 [3]: 0.009 µM; GI50 [4]: 0.002 µM; GI50 [5]: 0.02 µM; GI50 [6]: 0.053 µM; GI50 [7]: 1.38 µM; GI50 [8]: 0.041 µM; GI50 (MV4-11): 0.001 µM; GI50 [9]: 0.11 µM; GI50 [10]: 2.01 µM; GI50 [11]: 1.2 µM; GI50 [12]: 1.1 µM; GI50 [13]: 1.7 µM; GI50 [14]: 0.005 µM; GI50 [15]: 0.001 µM; GI50 [16]: 0.87 µM; GI50 at 72 h [17]: 2.48 µM; GI50 at 72 h [18]: 2.03 µM
Cc1ccc(NC(=O)Nc2ccc(Cl)c(C(F)(F)F)c2)cc1OC1CCN(C(=O)c2cccnc2)CC1 | 2.6 | 0.78 | 3.3 | 
O=C(Nc1cccc(OC2CCN(C(=O)c3cccnc3)CC2)c1)c1cccc(C(F)(F)F)c1 | 0.49 | > 10 | > 10 | 
Cc1ccc(NC(=O)c2cnc3ccccc3c2)cc1OC1CCN(C(=O)c2cccnc2)CC1 | 5.55 | > 10 | > 10 | 
O=C(Nc1cccc(OC2CCCN(C(=O)c3ccno3)C2)c1)c1cccc(C(F)(F)F)c1 (centres undefined) | > 10 | > 10 | > 10 | 
